Laboratory results: ChEMBL document CHEMBL1828615, “Synthesis of a series of 3,4-methanoarginines as side-chain conformationally restricted analogues of arginine” (Bioorg Med Chem, 2011)

Legend:
[1] = substrate: N=C(N)NCCC[C@H](N)C(=O)O; assay: (§1) Activity of mouse iNOS by Michaelis-Menten equation analysis
Method in brief: (§2)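 Murine iNOS kinetics used a hemoglobin capture assay at 30 °C, with no CaCl₂ or calmodulin. The mix held varied substrate concentrations, NADPH, 0.125 mg/mL ferrous hemoglobin-A₀ and H₄B in 100 mM HEPES (pH 7.5), and enzyme addition started it. Absorbance at 401 nm tracked NO-mediated hemoglobin oxidation. Km and kcat were obtained by nonlinear Michaelis–Menten regression of activity against substrate concentration.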

[2] = substrate: N=C(N)NC[C@H]1C[C@@H]1[C@H](N)C(=O)O; assay: as §1; method in brief: as §2
[3] = substrate: N=C(N)NC[C@H]1C[C@H]1[C@H](N)C(=O)O; assay: as §1; method in brief: as §2
[4] = substrate: N=C(N)NCCC[C@H](N)C(=O)O; assay: (§3) Ratio of Kcat to Km for mouse iNOS by Michaelis-Menten equation analysis; method in brief: as §2
[5] = substrate: N=C(N)NC[C@H]1C[C@@H]1[C@H](N)C(=O)O; assay: as §3; method in brief: as §2
[6] = substrate: N=C(N)NC[C@H]1C[C@H]1[C@H](N)C(=O)O; assay: as §3; method in brief: as §2
[7] = substrate: N=C(N)NCCC[C@H](N)C(=O)O; assay: (§4) Activity of bovine eNOS by Michaelis-Menten equation analysis; details: Bos taurus
Method in brief: (§5)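 Bovine eNOS run as a hemoglobin capture assay at 30 °C. The mix held varied substrate concentrations, 1.0 mM CaCl₂, 600 unit/mL calmodulin, NADPH, 0.125 mg/mL ferrous hemoglobin-A₀ and H₄B in 100 mM HEPES (pH 7.5). Enzyme addition started the reaction, and NO-driven hemoglobin oxidation was followed at 401 nm. Km and kcat came from a nonlinear Michaelis–Menten fit of activity versus substrate concentration.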

[8] = substrate: N=C(N)NC[C@H]1C[C@@H]1[C@H](N)C(=O)O; assay: as §4; details: Bos taurus; method in brief: as §5
[9] = substrate: N=C(N)NC[C@H]1C[C@H]1[C@H](N)C(=O)O; assay: as §4; details: Bos taurus; method in brief: as §5
[10] = substrate: N=C(N)NCCC[C@H](N)C(=O)O; assay: (§6) Ratio of Kcat to Km for bovine eNOS by Michaelis-Menten equation analysis; details: Bos taurus; method in brief: as §5
[11] = substrate: N=C(N)NC[C@H]1C[C@@H]1[C@H](N)C(=O)O; assay: as §6; details: Bos taurus; method in brief: as §5
[12] = substrate: N=C(N)NC[C@H]1C[C@H]1[C@H](N)C(=O)O; assay: as §6; details: Bos taurus; method in brief: as §5

Row | Protein | Km [1] [µM] | Km [2] [µM] | Km [3] [µM] | kcat/Km [4] [M⁻¹ s⁻¹] | kcat/Km [5] [M⁻¹ s⁻¹] | kcat/Km [6] [M⁻¹ s⁻¹] | Km [7] [µM] | Km [8] [µM] | Km [9] [µM] | kcat/Km [10] [M⁻¹ s⁻¹] | kcat/Km [11] [M⁻¹ s⁻¹] | kcat/Km [12] [M⁻¹ s⁻¹]
1 | Nitric oxide synthase, inducible (Mus musculus), P29477 (protein) MACPWKFLFKVKSYQSDLKEEKDINNNVKKTPCAVLSPTIQDDPKSHQNGSPQLLTGTAQNVPESLDKLHVTSTRPQYVRIKNWGSGEILHDTLHHKATSDFTCKSKSCLGSIMNPKSLTRGPRDKPTPLEELLPHAIEFINQYYGSFKEAKIEEHLARLEAVTKEIETTGTYQLTLDELIFATKMAWRNAPRCIGRIQWSNLQVFDARNCSTAQEMFQHICRHILYATNNGNIRSAITVFPQRSDGKHDFRLWNSQLIRYAGYQMPDGTIRGDAATLEFTQLCIDLGWKPRYGRFDVLPLVLQADGQDPEVFEIPPDLVLEVTMEHPKYEWFQELGLKWYALPAVANMLLEVGGLEFPACPFNGWYMGTEIGVRDFCDTQRYNILEEVGRRMGLETHTLASLWKDRAVTEINVAVLHSFQKQNVTIMDHHTASESFMKHMQNEYRARGGCPADWIWLVPPVSGSITPVFHQEMLNYVLSPFYYYQIEPWKTHIWQNEKLRPRRREIRFRVLVKVVFFASMLMRKVMASRVRATVLFATETGKSEALARDLATLFSYAFNTKVVCMDQYKASTLEEEQLLLVVTSTFGNGDCPSNGQTLKKSLFMLRELNHTFRYAVFGLGSSMYPQFCAFAHDIDQKLSHLGASQLAPTGEGDELSGQEDAFRSWAVQTFRAACETFDVRSKHHIQIPKRFTSNATWEPQQYRLIQSPEPLDLNRALSSIHAKNVFTMRLKSQQNLQSEKSSRTTLLVQLTFEGSRGPSYLPGEHLGIFPGNQTALVQGILERVVDCPTPHQTVCLEVLDESGSYWVKDKRLPPCSLSQALTYFLDITTPPTQLQLHKLARFATDETDRQRLEALCQPSEYNDWKFSNNPTFLEVLEEFPSLHVPAAFLLSQLPILKPRYYSISSSQDHTPSEVHLTVAVVTYRTRDGQGPLHHGVCSTWIRNLKPQDPVPCFVRSVSGFQLPEDPSQPCILIGPGTGIAPFRSFWQQRLHDSQHKGLKGGRMSLVFGCRHPEEDHLYQEEMQEMVRKRVLFQVHTGYSRLPGKPKVYVQDILQKQLANEVLSVLHGEQGHLYICGDVRMARDVATTLKKLVATKLNLSEEQVEDYFFQLKSQKRYHEDIFGAVFSYGAKKGSALEEPKATRL | 9.5 | 20 | 582 | 110000 | 99000 | 3000 |  |  |  |  |  | 
2 | Nitric oxide synthase 3 (Bos taurus), P29473 (protein) MGNLKSVGQEPGPPCGLGLGLGLGLCGKQGPASPAPEPSRAPAPATPHAPDHSPAPNSPTLTRPPEGPKFPRVKNWELGSITYDTLCAQSQQDGPCTPRCCLGSLVLPRKLQTRPSPGPPPAEQLLSQARDFINQYYSSIKRSGSQAHEERLQEVEAEVASTGTYHLRESELVFGAKQAWRNAPRCVGRIQWGKLQVFDARDCSSAQEMFTYICNHIKYATNRGNLRSAITVFPQRAPGRGDFRIWNSQLVRYAGYRQQDGSVRGDPANVEITELCIQHGWTPGNGRFDVLPLLLQAPDEAPELFVLPPELVLEVPLEHPTLEWFAALGLRWYALPAVSNMLLEIGGLEFSAAPFSGWYMSTEIGTRNLCDPHRYNILEDVAVCMDLDTRTTSSLWKDKAAVEINLAVLHSFQLAKVTIVDHHAATVSFMKHLDNEQKARGGCPADWAWIVPPISGSLTPVFHQEMVNYILSPAFRYQPDPWKGSATKGAGITRKKTFKEVANAVKISASLMGTLMAKRVKATILYASETGRAQSYAQQLGRLFRKAFDPRVLCMDEYDVVSLEHEALVLVVTSTFGNGDPPENGESFAAALMEMSGPYNSSPRPEQHKSYKIRFNSVSCSDPLVSSWRRKRKESSNTDSAGALGTLRFCVFGLGSRAYPHFCAFARAVDTRLEELGGERLLQLGQGDELCGQEEAFRGWAKAAFQASCETFCVGEEAKAAAQDIFSPKRSWKRQRYRLSTQAEGLQLLPGLIHVHRRKMFQATVLSVENLQSSKSTRATILVRLDTAGQEGLQYQPGDHIGICPPNRPGLVEALLSRVEDPPPPTESVAVEQLEKGSPGGPPPSWVRDPRLPPCTLRQALTFFLDITSPPSPRLLRLLSTLAEEPSEQQELETLSQDPRRYEEWKWFRCPTLLEVLEQFPSVALPAPLLLTQLPLLQPRYYSVSSAPNAHPGEVHLTVAVLAYRTQDGLGPLHYGVCSTWLSQLKTGDPVPCFIRGAPSFRLPPDPYVPCILVGPGTGIAPFRGFWQERLHDIESKGLQPAPMTLVFGCRCSQLDHLYRDEVQDAQERGVFGRVLTAFSREPDSPKTYVQDILRTELAAEVHRVLCLERGHMFVCGDVTMATSVLQTVQRILATEGDMELDEAGDVIGVLRDQQRYHEDIFGLTLRTQEVTSRIRTQSFSLQERHLRGAVPWAFDPPGPDTPGP |  |  |  |  |  |  | 1.1 | 3.6 | 163 | 73000 | 42000 | 920
